Measured values taken from article PMC10807744 (Journal of agricultural and food chemistry, 2023).

Tested on: mAb-19F2
Test: ic-ELISA
Assay type: binding, BALB/c mice
Settings: mAb-19F2, relative to buprofezin = 100%

Which Cross-reactivity does the source give for `O=C1C=C(N(Cc2ccc(Cl)nc2)CC(F)F)CO1` [Flupyradifurone] here?
Its Cross-reactivity is under 0.18%.

How did the Cross-reactivity turn out when `FC(F)(F)c1ccc(OCCCOc2c(Cl)cc(OCC=C(Cl)Cl)cc2Cl)nc1` [Pyrldalyl] was run?
The Cross-reactivity was under 0.18%.

How did the Cross-reactivity turn out when `CCCOC1CC(C)C([N+](=O)[O-])=C2N(Cc3ccc(Cl)nc3)CCN21` (centres unmarked) [Paichongding(IPP)] was run?
Its Cross-reactivity is under 0.18%.

For `CC(C)N1C(=O)N(c2ccccc2)CS/C1=N\C(C)(C)C` [Buprofezin], which Cross-reactivity is on record?
The Cross-reactivity was 100%.

How did the Cross-reactivity turn out when `CC(COc1ccc(Oc2ccccc2)cc1)Oc1ccccn1` (centres unmarked) [Pyriproxyfen] was run?
Its Cross-reactivity is under 0.18%.

With `O=C(NC(=O)c1c(F)cccc1F)Nc1ccc(Cl)cc1` [Diflubenzuron] as the compound, how does the Cross-reactivity read?
Its Cross-reactivity is under 0.18%.

`O=C(NC(=O)c1ccccc1Cl)Nc1ccc(Cl)cc1` [Chlorbenzuron] was tested. Which Cross-reactivity did it give?
Its Cross-reactivity is under 0.18%.

For `CC(c1ccc(C(F)(F)F)nc1)S(C)(=O)=NC#N` (centres unmarked) [Sulfoxaflor], which Cross-reactivity is on record?
The Cross-reactivity was under 0.18%.

Which Cross-reactivity does the source give for `N#CCNC(=O)c1cnccc1C(F)(F)F` [Flonicamid] here?
Its Cross-reactivity is under 0.18%.

With `O=[N+]([O-])/N=C1\NCCN1Cc1cnc(Cl)s1` [Imidaclothiz] as the compound, how does the Cross-reactivity read?
The Cross-reactivity was under 0.18%.

`Cc1cc(C)cc(C(=O)N(NC(=O)c2ccc3c(c2C)CCCO3)C(C)(C)C)c1` [Chromafenozide] was tested. Which Cross-reactivity did it give?
The Cross-reactivity was under 0.18%.

Which Cross-reactivity does the source give for `CCCC/C=N/N(Cc1ccc(Cl)nc1)/C(N)=N/[N+](=O)[O-]` [Guadipyr] here?
The Cross-reactivity was under 0.18%.

With `O=C(NC(=O)c1c(F)cccc1F)Nc1cc(Cl)c(OC(F)(F)C(F)F)c(Cl)c1` [Hexaflumuron] as the compound, how does the Cross-reactivity read?
The Cross-reactivity was under 0.18%.

With `CN/C(=N/CC1CCOC1)N[N+](=O)[O-]` (centres unmarked) [Dinotefuran] as the compound, how does the Cross-reactivity read?
The Cross-reactivity was under 0.18%.

For `CCOC(=O)NCCOc1ccc(Oc2ccccc2)cc1` [Fenoxycarb], which Cross-reactivity is on record?
The Cross-reactivity was under 0.18%.

With `N#CN=C1SCCN1Cc1ccc(Cl)nc1` [(E)-Thiacloprid] as the compound, how does the Cross-reactivity read?
The Cross-reactivity was under 0.18%.

`O=C(NC(=O)c1c(F)cccc1F)Nc1cc(Cl)c(Oc2ncc(C(F)(F)F)cc2Cl)c(Cl)c1` [Chlorfluazuron] was tested. Which Cross-reactivity did it give?
Its Cross-reactivity is under 0.18%.

How did the Cross-reactivity turn out when `O=C(NC(=O)c1ccccc1Cl)Nc1ccc(OC(F)(F)F)cc1` [Triflumuron] was run?
Its Cross-reactivity is under 0.18%.

`O=C(NC(=O)c1c(F)cccc1F)Nc1cc(Cl)c(OC(F)(F)C(F)C(F)(F)F)cc1Cl` (centres unmarked) [Lufenuron] was tested. Which Cross-reactivity did it give?
Its Cross-reactivity is under 0.18%.

For `CN1COCN(Cc2cnc(Cl)s2)/C1=N\[N+](=O)[O-]` [Thiamethoxam], which Cross-reactivity is on record?
The Cross-reactivity was under 0.18%.

How did the Cross-reactivity turn out when `CC(C)(C)N(NC(=O)c1ccccc1)C(=O)c1ccccc1` [1,2-dibenzoyl-1-(t-butyl)hydrazine] was run?
Its Cross-reactivity is under 0.18%.

How did the Cross-reactivity turn out when `CN/C(=N\[N+](=O)[O-])NCc1cnc(Cl)s1` [Clothianidin] was run?
The Cross-reactivity was under 0.18%.

Which Cross-reactivity does the source give for `CCN(Cc1ccc(Cl)nc1)/C(=C/[N+](=O)[O-])NC` [Nitenpyram] here?
The Cross-reactivity was under 0.18%.

`C/C(=N\C#N)N(C)Cc1ccc(Cl)nc1` [Acetamiprid] was tested. Which Cross-reactivity did it give?
Its Cross-reactivity is under 0.18%.

For `CCc1ccc(C(=O)NN(C(=O)c2cc(C)cc(C)c2)C(C)(C)C)cc1` [Tebufenozide], which Cross-reactivity is on record?
Its Cross-reactivity is under 0.18%.

How did the Cross-reactivity turn out when `Nc1nc(N)nc(NC2CC2)n1` [Cyromazine] was run?
Its Cross-reactivity is under 0.18%.

Tested on: mAb-19F2
Test: colloidal gold immunochromatographic assay
Assay type: binding, BALB/c mice
Settings: GICA; abstract
Summary of the method: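 Colloidal gold strips were striped with […]. Tea was soaked 30 min in 50 mL boiling water, adjusted to pH 6-7, and 100 µL applied. Spikes were 2.5, 5 and 10 mg/kg. LOD was read by eye as test-line disappearance, and LOQ as IC20.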

How did the “limit of quantitation (LOQ, IC20)” value turn out when `CC(C)N1C(=O)N(c2ccccc2)CS/C1=N\C(C)(C)C` [Buprofezin] was run?
Its value is 0.0168 µg/mL.

Same assay, conditions: T/C values, buprofezin standard in 0.01 M PBS

`CC(C)N1C(=O)N(c2ccccc2)CS/C1=N\C(C)(C)C` [Buprofezin] was tested. Which “IC50 of the test strip” value did it give?
Its value is 0.2312 µg/mL.

Same assay, conditions: complete disappearance of test line visible to the naked eye

With `CC(C)N1C(=O)N(c2ccccc2)CS/C1=N\C(C)(C)C` [Buprofezin] as the compound, how does the “detection limit (LOD)” value read?
Its value is 500 ng/mL.
